One may read the kcat as the number of substrate molecules converted per active site and unit of time at saturation. The term Km denotes the substrate concentration at which the rate is half of its maximum.

The source made the active and inactive calls. The rule behind the calls is not given here. Where only a bound is given, the exact number is not on record here.

Our source for the Activity, kcat and Km values is ChEMBL document CHEMBL4308845, “Allosteric Activation of Striatal-Enriched Protein Tyrosine Phosphatase (STEP, PTPN5) by a Fragment-like Molecule” (J Med Chem, 2019).

In data set [1] the target is Tyrosine-protein phosphatase non-receptor type 5 (Homo sapiens) (UniProt P54829). Kind of data set: Binding affinity to human 15N-labeled STEP PTP domain (281 to 563 residues) expressed in Escherichia coli OD2 assessed as induction of chemical perturbation at 2 mM by 1H,15N TROSY NMR spectral analysis. Put shortly: (§1)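 40 μM 15N-labelled STEP PTP domain in 20 mM Tris-d11, 100 mM NaCl, 1 mM TCEP, pH 7.4, 8% D2O, 1% DMSO-d6, 298 K. TROSY spectra used 192 transients and 64 indirect points. Binders were called by manual comparison with the protein-only reference spectrum.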

Data set [2] has as its target T1, Tyrosine-protein phosphatase non-receptor type 5 (Homo sapiens) (UniProt P54829).
T1 sequence (whole entry): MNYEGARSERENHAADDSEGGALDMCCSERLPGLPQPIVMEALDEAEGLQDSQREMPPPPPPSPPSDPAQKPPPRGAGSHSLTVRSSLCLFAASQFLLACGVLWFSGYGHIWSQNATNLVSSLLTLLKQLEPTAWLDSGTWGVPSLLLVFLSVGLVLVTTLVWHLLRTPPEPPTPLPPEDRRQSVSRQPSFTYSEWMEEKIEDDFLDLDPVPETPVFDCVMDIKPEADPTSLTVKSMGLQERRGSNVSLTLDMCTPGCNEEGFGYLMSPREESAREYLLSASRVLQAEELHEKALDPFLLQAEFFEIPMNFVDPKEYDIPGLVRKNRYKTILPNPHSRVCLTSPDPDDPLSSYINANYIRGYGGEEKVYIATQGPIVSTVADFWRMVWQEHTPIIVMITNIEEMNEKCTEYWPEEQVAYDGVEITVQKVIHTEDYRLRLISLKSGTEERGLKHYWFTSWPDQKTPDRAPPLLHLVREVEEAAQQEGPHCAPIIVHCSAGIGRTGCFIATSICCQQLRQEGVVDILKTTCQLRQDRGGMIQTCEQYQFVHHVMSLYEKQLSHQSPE
Kind of data set: Binding affinity to human 15N-labeled STEP PTP domain (281 to 563 residues) expressed in Escherichia coli OD2 assessed as induction of chemical perturbation at 500 uM by 1H,15N TROSY NMR spectral analysis. In short, it runs like this:
as §1

The species entered for data set [3] is Homo sapiens. Description: Binding affinity to human STEP46 (197 to 565 residues) expressed in Escherichia coli BL21(DE3) at 250 uM by STD-NMR method. Put shortly:
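Saturation was 3 s Gaussian pulse train, on-resonance −0.2 ppm, off-resonance 60 ppm. A 30 ms spin-lock suppressed protein signal, and the difference spectrum was taken.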

The species named for data set [4] is Homo sapiens. Description: Binding affinity to human STEP46 (197 to 565 residues) expressed in Escherichia coli BL21(DE3) at 500 uM by SYPRO Orange dye based DSF. In short, it runs like this:
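Final mix was 5 μM STEP46, 25× SYPRO Orange, 500 μM fragment, 1% DMSO in 20 mM HEPES pH 7.5, 50 mM NaCl, 1 mM TCEP, in duplicate. Samples were heated 25→95 °C at 1 °C/min, read every 0.5 °C. Tm was taken from the first-derivative minimum. ΔTm ≥0.5 °C versus DMSO counted as a hit.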

The species named for data set [5] is Homo sapiens. Kind of data set: Binding affinity to human STEP46 (197 to 565 residues) expressed in Escherichia coli BL21(DE3) by MST method.
Compound in data set [6]: N=C(N)Nc1cc(C2CCNCC2)cc(C(F)(F)F)c1
Description: Activation of human STEP PTP domain (281 to 563 residues) expressed in Escherichia coli BL21(DE3) assessed as Kcat at 500 uM using pFyn peptide substrate after 60 mins by RapidFire MS/MS assay (reference value: 0.024 +/- 0.002 /s).

Compound in data set [7]: N=C(N)Nc1cc(C2CCNCC2)cc(C(F)(F)F)c1
Description: Activation of human STEP PTP domain (281 to 563 residues) expressed in Escherichia coli BL21(DE3) assessed as Km for substrate at 500 uM using pFyn peptide substrate after 60 mins by RapidFire MS/MS assay (reference value: 60.8 +/- 7.9 uM).

Consider SODIUM ORTHOVANAD, for which the outcome in data set [1] was Active.
Turning to `N=C(N)Nc1cccc(C(F)(F)F)c1`, the result in data set [2] was Active.
For the molecule `CC(N)Cc1cc(N)cc(C(F)(F)F)c1` (stereo not given), the result in data set [2] was inactive.
With `CC(N)Cc1cc(O)cc(C(F)(F)F)c1` (stereo not given), the outcome in the data set filed under Homo sapiens [3], in the data set filed under Homo sapiens [4] and in the data set listed under Homo sapiens [5] was Active. Further, the Activity in data set [2] is over 5 mM.
As to `CC(N)Cc1cccc(C(F)(F)F)c1` (stereo not given), in data set [2], the result was inactive.

B1: Tyrosine-protein phosphatase non-receptor type 5 (Homo sapiens), P54829 (protein)
chain: MNYEGARSERENHAADDSEGGALDMCCSERLPGLPQPIVMEALDEAEGLQDSQREMPPPPPPSPPSDPAQKPPPRGAGSHSLTVRSSLCLFAASQFLLACGVLWFSGYGHIWSQNATNLVSSLLTLLKQLEPTAWLDSGTWGVPSLLLVFLSVGLVLVTTLVWHLLRTPPEPPTPLPPEDRRQSVSRQPSFTYSEWMEEKIEDDFLDLDPVPETPVFDCVMDIKPEADPTSLTVKSMGLQERRGSNVSLTLDMCTPGCNEEGFGYLMSPREESAREYLLSASRVLQAEELHEKALDPFLLQAEFFEIPMNFVDPKEYDIPGLVRKNRYKTILPNPHSRVCLTSPDPDDPLSSYINANYIRGYGGEEKVYIATQGPIVSTVADFWRMVWQEHTPIIVMITNIEEMNEKCTEYWPEEQVAYDGVEITVQKVIHTEDYRLRLISLKSGTEERGLKHYWFTSWPDQKTPDRAPPLLHLVREVEEAAQQEGPHCAPIIVHCSAGIGRTGCFIATSICCQQLRQEGVVDILKTTCQLRQDRGGMIQTCEQYQFVHHVMSLYEKQLSHQSPE
Consider B1, for which, in data set [6], the kcat came out at 0.042 s⁻¹. In data set [7], the Km turned out to be 65.4 µM.
